According to PubChem BioAssay:
Inconclusive results are not listed.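 The calls were made as follows, unless noted: active = RAM network inhibition above 8.4% in each of two replicates, 3 SD over the compound average; inconclusive = above 8.4% inhibition in only one replicate; inactive = 8.4% inhibition or less in each replicate.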

Columns and labels:
[1] = S. cerevisiae growth inhibition in permissive medium (OD615), pilot counter-assay for S. cerevisiae lifespan shortening project, permissive growth control (AID 705;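 active = growth inhibition above 25% in both replicates, a cutoff set 3 SD above the mean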); conditions: OD615, 24 h, at 10 µM, stronger effect = higher value
In short: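 System: S. cerevisiae with engineered DeaD lifespan system. Medium: SC raffinose/galactose permissive medium. Doses: single compound dose of 10 µM, 0.25% DMSO final. Schedule: 24 h exposure, 30 °C. Measured by: OD615 turbidity read. Read-out: growth inhibition.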

[2] = S. cerevisiae growth inhibition in restrictive medium, OD615, pilot screen, restrictive growth control, yeast lifespan reduction project (AID 706;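 active = growth inhibition above a set limit, 3 SD over mean compound inhibition, in both replicates, cut at about 43% in these data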;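 also: modified DeaD lifespan yeast strain shifted to restrictive glucose medium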); conditions: OD615, 48 h, at 10 µM, stronger effect = higher value
In short: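 Assay system – genetically modified Saccharomyces cerevisiae, DeaD replicative lifespan assay strain · Medium – CSMM-D glucose medium · Doses – 10 µM compound, 0.25% DMSO · Times – 4 h pre-incubation, 48 h exposure at 30 °C · Signal – optical density at 615 nm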

[3] = doxorubicin toxicity protection in MRP-1 cells – H69AR cells, CellTiter-Glo, duplicate, MRP-1 activator project, pilot screen (AID 807;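 active = viability increase at or above a cutoff of the median across tested compounds plus 3 SD, cut at about 8.5% in these data, passing the limit was not always enough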;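 also: compound pretreatment 18-22 h then 72 h combined with doxorubicin; 0% = doxorubicin alone and 100% = vehicle without doxorubicin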); conditions: H69AR viability with doxorubicin, CellTiter-Glo luminescence; at 10 µM; stronger effect = higher value
[4] = viability of HCT116 without oncogenic beta-catenin – human colon tumor cells, pilot screen (AID 823;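 active = cell viability at or below a set limit in both duplicate runs, the limit being the all-compound median minus 4 SD, cut at about 23% in these data, passing the limit was not always enough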;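 also: 0% = wells killed by 20 µM Hyamine and 100% = untreated DMSO cell wells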); conditions: HCT116 beta-catenin knockout viability, CellTiter-Glo, 60 h; at 10 µM; stronger effect = lower value
[5] = viability of PTEN-null HCT116 cells – cell-based, HCT116 clonal line, CellTiter-Glo, pilot screen (AID 824;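 active = viability at or below 27.92% in each of two runs, the all-compound median minus 4 SD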;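 also: 0% = 20 µM Hyamine control and 100% = vehicle cell control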); conditions: HCT116 PTEN-deleted viability, 60 h, at 10 µM, stronger effect = lower value
[6] = RAM pathway blockade in budding yeast – dse1pr::URA3 reporter, 5-FOA selection, pilot screen (AID 869;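 active = inhibition over a set limit, the all-compound mean plus 3 SD, in both replicate runs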;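 also: 0% = DMSO wells with no growth and 100% = 10 µM 1-NA-PP1 with full growth; RAM network block rescues cells from 5-FOA so hits raise OD615 growth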); conditions: S. cerevisiae dse1pr::URA3 5-FOA growth, OD615, 2 d; at 10 µM; stronger effect = higher value; strain carries analog-sensitive mutant Cbk1 kinase
[7] = RAM signaling pathway blockade in yeast – S. cerevisiae, Pdr1DBD-CYC8 efflux-inhibited sensitized strain, primary screen (AID 1298);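 also: 0% = DMSO untreated cells without growth and 100% = 10 µM 1-NA-PP1 full growth; higher means more yeast growth rescued from 5-FOA killing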; conditions: S. cerevisiae cbk1-as DSE1-URA3 strain, 5-FOA growth OD615, 2 d; at 50 µM; stronger effect = higher value

Cc1ccccc1-n1nc(C(=O)O)c(C)c(C#N)c1=O
inactive: growth inhibition [1] -3.86% | growth inhibition [2] -6.29% | viability increase [3] -0.28% | viability [4] 97.8% | viability [5] 98.6% | inhibition [6] 2.41% | RAM network inhibition [7] 3.52%

CCC(C)Sc1nc2c(cnn2-c2ccc(C)cc2)c(=O)[nH]1 (configuration not stated)
inactive: growth inhibition [1] -13% | growth inhibition [2] -3.34% | viability increase [3] -3.06% | viability [4] 93.9% | viability [5] 88.9% | inhibition [6] 4.24% | RAM network inhibition [7] 0.41%

CCOc1ccc(OCC)c(Nc2cc(C)nc3nc(C)nn23)c1
inactive: growth inhibition [1] -13.3% | growth inhibition [2] -2.15% | viability increase [3] -6.5% | viability [4] 53.1% | viability [5] 46.6% | inhibition [6] 0.055% | RAM network inhibition [7] 6.18%

CCOCCCNC(=O)C(c1ccc(C)cc1)N(Cc1ccc2c(c1)OCO2)C(=O)CNC(C)=O (configuration not stated)
inactive: growth inhibition [1] -8.64% | growth inhibition [2] 0.77% | viability increase [3] 0.84% | viability [4] 100% | viability [5] 102% | inhibition [6] 0.88% | RAM network inhibition [7] 2.3%

COc1ccc(S(=O)(=O)N2CCN(C)CC2)cc1C
inactive: growth inhibition [1] -15.1% | growth inhibition [2] -4% | viability increase [3] 1.37% | viability [4] 88.4% | viability [5] 92.1% | inhibition [6] 3.29% | RAM network inhibition [7] 3.02%

Cc1ccccc1N1C(=O)c2cccc3c(N(C)CCO)ccc(c23)C1=O
inactive: growth inhibition [1] 5.99% | growth inhibition [2] -6.49% | viability increase [3] -3.91% | viability [4] 104% | viability [5] 90.4% | inhibition [6] 2.26% | RAM network inhibition [7] 2.12%

COC(=O)C1=CNC=C(C(=O)OC)C1c1ccc(C(=O)OC)cc1
inactive: growth inhibition [1] 1.55% | growth inhibition [2] 6.7% | viability increase [3] -3.35% | viability [4] 93.5% | viability [5] 98.3% | inhibition [6] 0.165% | RAM network inhibition [7] 2.17%

CCOc1ccc(N=CC2=C(O)CC(C)(C)CC2=O)cc1
inactive: growth inhibition [1] -18.6% | growth inhibition [2] -0.24% | viability increase [3] -0.38% | viability [4] 92% | viability [5] 103% | inhibition [6] 1.86% | RAM network inhibition [7] 1.77%

O=C(CN1CCOc2ccccc21)NCc1ccco1
inactive: growth inhibition [1] -11.6% | growth inhibition [2] -14.4% | viability increase [3] -4.51% | viability [4] 88.1% | viability [5] 82.9% | inhibition [6] 0.09% | RAM network inhibition [7] 0.05%

CCOc1ccc(C2CC(c3ccc(OC)cc3)n3ncnc3N2)cc1 (configuration not stated)
inactive: growth inhibition [1] 1.92% | growth inhibition [2] 21% | viability increase [3] 0.61% | viability [4] 104% | viability [5] 99% | inhibition [6] -0.22% | RAM network inhibition [7] 4.99%

COc1ccc(N2CCN(C(=O)c3ccc4nc(N5CCCCC5)sc4c3)CC2)cc1
inactive: growth inhibition [1] 9.87% | growth inhibition [2] 6.32% | viability increase [3] 0.49% | viability [4] 101% | viability [5] 87% | inhibition [6] 2.52% | RAM network inhibition [7] 6.15%

O=C(Nc1ccc2c(c1)OCO2)C1COc2ccccc2O1 (configuration not stated)
inactive: growth inhibition [1] -13.5% | growth inhibition [2] -5.98% | viability increase [3] -3.15% | viability [4] 91.9% | viability [5] 99.8% | inhibition [6] 2.16% | RAM network inhibition [7] 3.35%

COc1ccc(S(=O)(=O)Cc2ccc(C(=O)NC3CC3)o2)cc1
inactive: growth inhibition [1] 1.37% | growth inhibition [2] -4.7% | viability increase [3] -3.02% | viability [4] 75.5% | viability [5] 87.9% | inhibition [6] 0.85% | RAM network inhibition [7] 2.57%

CCOC(=O)Cn1c(=O)oc2cc(S(=O)(=O)Nc3ccc(N(CC)CC)cc3C)ccc21
inactive: growth inhibition [1] -11.3% | growth inhibition [2] -8.05% | viability increase [3] 0.16% | viability [4] 85.6% | viability [5] 86.6% | inhibition [6] 1.81% | RAM network inhibition [7] 9.51%

CCCc1cc(C(=O)Nc2sc(C(C)=O)c(C)c2C(=O)OCC)no1
inactive: growth inhibition [1] -18.8% | growth inhibition [2] -30.5% | viability increase [3] -4.9% | viability [4] 86.2% | viability [5] 78.4% | inhibition [6] 1.46% | RAM network inhibition [7] 3.25%

COC(=O)COC(=O)c1ccc(O)cc1
inactive: growth inhibition [1] 7.13% | growth inhibition [2] 4.2% | viability increase [3] -0.65% | viability [4] 99.5% | viability [5] 102% | inhibition [6] 2.5% | RAM network inhibition [7] 2.15%

COc1ccccc1C1NC(=O)NC(C)=C1C(=O)Nc1cccc(C)c1C (configuration not stated)
inactive: growth inhibition [1] -5.33% | growth inhibition [2] -10.3% | viability increase [3] -1.32% | viability [4] 105% | viability [5] 102% | inhibition [6] 0.77% | RAM network inhibition [7] -1.38%

O=C(COc1ccc(Cl)cc1)Nc1nnc(-c2ccc3c(c2)CCCC3)o1
inactive: growth inhibition [1] -12.6% | growth inhibition [2] -12.9% | viability increase [3] -1.94% | viability [4] 101% | viability [5] 96.5% | inhibition [6] 3.45% | RAM network inhibition [7] 1.21%

O=C1CC(Nc2ccc(N3CCOCC3)cc2)C(=O)N1c1cccc(C(F)(F)F)c1 (configuration not stated)
inactive: growth inhibition [1] 4.95% | growth inhibition [2] -14.4% | viability increase [3] -2.76% | viability [4] 110% | viability [5] 98.2% | inhibition [6] 0.74% | RAM network inhibition [7] 5.28%

O=c1nc2s/c(=C\c3ccco3)c(=O)n2nc1Cc1ccccc1
inactive: growth inhibition [1] -15.4% | growth inhibition [2] -3.2% | viability increase [3] -2.41% | viability [4] 97.7% | viability [5] 94.8% | inhibition [6] 2.04% | RAM network inhibition [7] 4.31%

COCCNC(=O)c1cc2c(=O)n3cccc(C)c3nc2n1C
inactive: growth inhibition [1] -9.01% | growth inhibition [2] -20.7% | viability increase [3] -5.8% | viability [4] 34.3% | viability [5] 33.9% | inhibition [6] 1.85% | RAM network inhibition [7] 3.01%

Cc1cc(N2CCOCC2)c2c(N)c(Br)cc(C)c2n1
inactive: growth inhibition [1] -14% | growth inhibition [2] -15.8% | viability increase [3] -5.84% | viability [4] 80.1% | viability [5] 76.4% | inhibition [6] 1.16% | RAM network inhibition [7] 3.17%

Cc1ccc(C2=[N+]([O-])C3(CCCCC/C3=N\O)N(O)C2(C)C)o1 (configuration not stated)
inactive: growth inhibition [1] -1.35% | growth inhibition [2] -2.15% | viability increase [3] -1.16% | viability [4] 99% | viability [5] 93.7% | inhibition [6] -0.505% | RAM network inhibition [7] 1.01%

O=C(Nn1c(=S)[nH]c2ccccc2c1=O)c1ccncc1
inactive: growth inhibition [1] 6.51% | growth inhibition [2] -5.44% | viability increase [3] -2.87% | viability [4] 91.9% | viability [5] 90.5% | inhibition [6] 1.75% | RAM network inhibition [7] 4.74%

O=C(NCCCN1CCOCC1)c1ccco1
inactive: growth inhibition [1] -9.93% | growth inhibition [2] -3.09% | viability increase [3] -0.94% | viability [4] 98.8% | viability [5] 96.2% | inhibition [6] 0.23% | RAM network inhibition [7] 2.27%

CCC(=O)N1c2ccccc2NC2=C(C(=O)CC(c3ccco3)C2)C1c1ccco1 (configuration not stated)
inactive: growth inhibition [1] -7.69% | growth inhibition [2] 7.1% | viability increase [3] -1.65% | viability [4] 92.4% | viability [5] 92.4% | inhibition [6] 0.915% | RAM network inhibition [7] -0.58%

O=C(Oc1cccnc1)c1cccc(Cl)c1
inactive: growth inhibition [1] 6.51% | growth inhibition [2] 20.1% | viability increase [3] -0.55% | viability [4] 101% | viability [5] 97.5% | inhibition [6] 0.79% | RAM network inhibition [7] -2.15%

CCOC(=O)CC1C(=O)NCCN1Cc1cccc(OC)c1 (configuration not stated)
inactive: growth inhibition [1] -12.5% | growth inhibition [2] -6.96% | viability increase [3] 0.71% | viability [4] 100% | viability [5] 108% | inhibition [6] 0.17% | RAM network inhibition [7] 1.79%

CCN(CC)C1=CC(=O)OC12CCCCC2
inactive: growth inhibition [1] -13.1% | growth inhibition [2] 0.735% | viability increase [3] -2.99% | viability [4] 98.5% | viability [5] 93.7% | inhibition [6] 2.08% | RAM network inhibition [7] 9.79%

CCC(C)NC(=O)CS(=O)Cc1nc(-c2cccc(C)c2)oc1C (configuration not stated)
inactive: growth inhibition [1] -12.9% | growth inhibition [2] -5.66% | viability increase [3] -1.72% | viability [4] 99.4% | viability [5] 88.2% | inhibition [6] 1.52% | RAM network inhibition [7] 4.65%

COc1cccc(-n2c(=O)[nH]cc(C(=O)Nc3ccc4c(c3)OCCO4)c2=O)c1
inactive: growth inhibition [1] -8.56% | growth inhibition [2] -1.22% | viability increase [3] -1.26% | viability [4] 105% | viability [5] 101% | inhibition [6] 3.17% | RAM network inhibition [7] 5.22%

COc1ccc(Cl)cc1NC(=O)c1cnc2n(c1=O)CCS2
inactive: growth inhibition [1] -7.35% | growth inhibition [2] 3.42% | viability increase [3] -4.43% | viability [4] 94.5% | viability [5] 89.2% | inhibition [6] 2.78% | RAM network inhibition [7] 3.81%

COc1ccc(OCCOC(=O)Nc2ccccc2)cc1
inactive: growth inhibition [1] -13.2% | growth inhibition [2] -6.21% | viability increase [3] 1.53% | viability [4] 93.4% | viability [5] 94.1% | inhibition [6] 1.64% | RAM network inhibition [7] 5.48%

Cc1cc(NC(=O)CSc2c3c(nc4ccccc24)CCC3)no1
inactive: growth inhibition [1] -4.17% | growth inhibition [2] 5.52% | viability increase [3] -6.01% | viability [4] 78.1% | viability [5] 74.6% | inhibition [6] 2.21% | RAM network inhibition [7] 2.01%

COc1ccc(S(=O)(=O)N2CCN(Cc3c[nH]c4ccccc34)CC2)cc1
inactive: growth inhibition [1] -13.2% | growth inhibition [2] -14.2% | viability increase [3] -4.53% | viability [4] 80.7% | viability [5] 89.6% | inhibition [6] 2.11% | RAM network inhibition [7] 4.82%

COc1cc(-c2nc(-c3cccc(C)c3)no2)cc(OC)c1OC
inactive: growth inhibition [1] -5.34% | growth inhibition [2] -14.7% | viability increase [3] 0.46% | viability [4] 81.3% | viability [5] 81% | inhibition [6] 2.26% | RAM network inhibition [7] 9.46%
